Drawing on ChEMBL document CHEMBL1671775, “Synthesis, anticancer activity, and iron affinity of the Actinoplanes metabolite 7,8-dihydroxy-1-methylnaphtho[2,3-c]furan-4,9-dione” (Bioorg Med Chem, 2011), this text covers IC50 for three compounds.

Common to all, as to type: functional, cell-based
One assay has as its system HT-29. The experiment in a line: Cytotoxicity against human HT-29 cells after 72 hrs by MTT assay. The settings on record: HT-29, 72 h.
For a further assay, the system named is HL-60. The experiment in a line: Cytotoxicity against human HL60 cells after 72 hrs by MTT assay. The settings on record: HL-60, 72 h. The gist of the method: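 HL-60 cells were grown in RPMI 1640 with 10% FCS at 37 °C and 5% CO2, seeded at 5 × 10^5/mL and cultured 24 h. Cells were then exposed to compound for 72 h. MTT was added to a final 0.05% for 2 h, and formazan was dissolved in DMSO with 10% SDS and 0.6% acetic acid. A570 was read against A630 background. IC50 was taken from concentration–response curves relative to untreated controls; quadruplicate, four independent experiments.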
A general note: Tetrazolium assays rely on reduction of a dye to a coloured formazan, in cell work by metabolically active cells.

A short description of assay [1]: Cytotoxicity against human KB-V1/Vbl cells after 72 hrs by MTT assay. An outline of the steps:
(§1)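 Cells were seeded at 5 × 10^4/mL and cultured 24 h, then exposed to compound for 72 h. KB-V1/Vbl cells were grown in DMEM with 10% FCS and MCF-7/Top cells in EMEM with 5% FCS, pyruvate and NaHCO3. MTT was added to a final 0.1% for 2 h. Medium was discarded, and formazan was dissolved in DMSO/SDS/acetic acid. A570 was read against A630 background. IC50 was taken from concentration–response curves versus untreated controls; four independent experiments.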

A further assay has as its system HFF. Briefly: Cytotoxicity against human HFF after 72 hrs by MTT assay. The gist of the method:
(§2)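 518A2 cells and foreskin fibroblasts were grown in DMEM with 10% FCS, seeded at 5 × 10^4/mL and cultured 24 h. Cells were then exposed to compound for 72 h. MTT was added to a final 0.05% for 2 h. Medium was discarded, and formazan was dissolved in DMSO/10% SDS/0.6% acetic acid. A570 was read against A630 background. IC50 was taken from concentration–response curves versus untreated controls; four independent experiments.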

Assay [2] can be described thus: Cytotoxicity against human MCF7/Topo cells after 72 hrs by MTT assay. The gist of the method: as §1
A short description of assay [3]: Cytotoxicity against human 518A2 cells after 72 hrs by MTT assay. The settings on record: 518A2, 72 h. An outline of the steps: as §2

`Cc1occ2c1C(=O)c1c(ccc(O)c1O)C2=O`: the half-inhibitory concentration (IC50) in the assay with HT-29 was 70 µM; in the assay with HL-60, 89 µM; in assay [1], 86 µM; with HFF, 69 µM; in assay [2], more than 100 µM; in assay [3], 84 µM.
Take `CC1=CC(=O)C(C(C)C)=CC1=O` [THYMOQUINONE]: the IC50 is 47 µM in the assay on HT-29; 28 µM in the assay with HL-60; 32 µM in assay [1]; 33 µM in the assay on HFF; 27 µM in assay [2]; 28 µM in assay [3].
For `COc1ccc2c(c1O)C(=O)c1c(coc1C)C2=O`, the IC50 was 31 µM in the assay with HT-29; 18 µM in the assay with HL-60; 51 µM in assay [1]; 31 µM in the assay on HFF; 16 µM in assay [2]; more than 100 µM in assay [3].

Broadly, the IC50 is the midpoint of a concentration-inhibition curve. A higher IC50 goes with weaker potency.
